In ChEMBL document CHEMBL4428123, “Synthesis of phenylpiperazine derivatives of 1,4-benzodioxan as selective COX-2 inhibitors and anti-inflammatory agents” (Bioorg Med Chem, 2016):

Tests used:
Rattus norvegicus [1] = experiment: Analgesic activity in rat assessed as pain threshold time at 10 mg/kg, po measured at 1.5 hrs post dose by hot plate method (reference value: 19.1 to 21.2 sec); format: functional
Rattus norvegicus [2] = experiment: Anti-inflammatory activity in rat assessed as inhibition of carrageenan-induced paw edema at 20 mg/kg, po administered 30 mins before carrageenan challenge measured after 3 hrs relative to control; format: functional
In short: (§1)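 Male rats were dosed orally with agents suspended in 0.5% Na CMC, 30 min before 0.1 mL of 1% (w/v) carrageenan was injected into the right hind paw. Thickness of both paws was measured 1, 3 and 5 h after injection. Activity was calculated as percent decrease in edema thickness relative to the carrageenan-induced edema. Data given as mean ± SD with non-parametric comparison, P < 0.05.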

Rattus norvegicus [3] = experiment: Analgesic activity in rat assessed as pain threshold time at 10 mg/kg, po measured at 1 hr post dose by hot plate method (reference value: 19.1 to 21.2 sec); format: functional
Rattus norvegicus [4] = experiment: Anti-inflammatory activity in rat assessed as inhibition of carrageenan-induced paw edema at 5 mg/kg, po administered 30 mins before carrageenan challenge measured after 5 hrs relative to control; format: functional; in short: as §1
Rattus norvegicus [5] = experiment: Anti-inflammatory activity in rat assessed as inhibition of carrageenan-induced paw edema at 10 mg/kg, po administered 30 mins before carrageenan challenge measured after 5 hrs relative to control; format: functional; in short: as §1
Rattus norvegicus [6] = experiment: Analgesic activity in rat assessed as pain threshold time at 10 mg/kg, po measured at 0.5 hr post dose by hot plate method (reference value: 19.1 to 21.2 sec); format: functional
[7] = molecular target: T1, Prostaglandin G/H synthase 1 (Ovis aries, UniProt P05979); experiment: Inhibition of ovine COX1 by enzyme immunoassay
T1 sequence (P05979 whole entry): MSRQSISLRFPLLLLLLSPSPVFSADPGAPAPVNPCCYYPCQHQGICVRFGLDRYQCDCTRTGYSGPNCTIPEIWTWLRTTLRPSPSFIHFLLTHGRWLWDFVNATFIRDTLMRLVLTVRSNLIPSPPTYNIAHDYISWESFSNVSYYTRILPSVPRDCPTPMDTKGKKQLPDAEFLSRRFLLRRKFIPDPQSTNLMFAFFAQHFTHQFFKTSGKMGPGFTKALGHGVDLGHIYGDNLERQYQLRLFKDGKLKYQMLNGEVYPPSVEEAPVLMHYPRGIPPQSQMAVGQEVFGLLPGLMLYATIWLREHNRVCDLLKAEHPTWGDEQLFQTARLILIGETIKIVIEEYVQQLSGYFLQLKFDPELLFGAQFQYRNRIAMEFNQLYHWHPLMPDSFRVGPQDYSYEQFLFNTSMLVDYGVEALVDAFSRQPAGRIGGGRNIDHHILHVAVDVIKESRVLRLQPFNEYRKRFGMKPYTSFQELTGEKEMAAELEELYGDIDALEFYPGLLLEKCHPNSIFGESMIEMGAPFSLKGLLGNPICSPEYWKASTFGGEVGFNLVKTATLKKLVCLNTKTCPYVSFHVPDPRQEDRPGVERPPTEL

Rattus norvegicus [8] = experiment: Anti-inflammatory activity in po dosed rat assessed as inhibition of carrageenan-induced paw edema administered 30 mins before carrageenan challenge measured after 1 to 5 hrs; format: functional, organism-based; in short: as §1
Rattus norvegicus [9] = experiment: Anti-inflammatory activity in rat assessed as inhibition of carrageenan-induced paw edema at 20 mg/kg, po administered 30 mins before carrageenan challenge measured after 1 hr relative to control; format: functional; in short: as §1
Rattus norvegicus [10] = experiment: Anti-inflammatory activity in rat assessed as inhibition of carrageenan-induced paw edema at 10 mg/kg, po administered 30 mins before carrageenan challenge measured after 1 hr relative to control; format: functional; in short: as §1
Rattus norvegicus [11] = experiment: Anti-inflammatory activity in rat assessed as inhibition of carrageenan-induced paw edema at 5 mg/kg, po administered 30 mins before carrageenan challenge measured after 1 hr relative to control; format: functional; in short: as §1
Rattus norvegicus [12] = experiment: Anti-inflammatory activity in rat assessed as inhibition of carrageenan-induced paw edema at 5 mg/kg, po administered 30 mins before carrageenan challenge measured after 3 hrs relative to control; format: functional; in short: as §1
Rattus norvegicus [13] = experiment: Anti-inflammatory activity in rat assessed as inhibition of carrageenan-induced paw edema at 10 mg/kg, po administered 30 mins before carrageenan challenge measured after 3 hrs relative to control; format: functional; in short: as §1
Rattus norvegicus [14] = experiment: Anti-inflammatory activity in rat assessed as inhibition of carrageenan-induced paw edema at 20 mg/kg, po administered 30 mins before carrageenan challenge measured after 5 hrs relative to control; format: functional; in short: as §1
[15] = Ulcerogenecity in rat carrageenan-induced inflammation model assessed as stomach mucosal damage by measuring lesions at 5 to 20 mg/kg, po administered 30 mins before carrageenan challenge measured after 1 to 5 hrs by macroscopic analysis; format: ADME, organism-based; conditions: in vivo

Compound	Time (Rattus norvegicus [1]) [s]	Time (Rattus norvegicus [3]) [s]	inhibition in vivo at 10 mg/kg (Rattus norvegicus [5]) [%]	Time (Rattus norvegicus [6]) [s]	inhibition in vivo at 10 mg/kg (Rattus norvegicus [10]) [%]	inhibition in vivo at 10 mg/kg (Rattus norvegicus [13]) [%]	other results
FC(F)(F)c1cccc(N2CCN(Cc3ccc4c(c3)OCCO4)CC2)c1	23.1	24.7	68	26.4	76 to 78	91 to 92	inhibition in vivo at 20 mg/kg (Rattus norvegicus [2]): 95%; inhibition in vivo at 5 mg/kg (Rattus norvegicus [4]): 50%; IC50 [7]: 8.35 µM; inhibition (Rattus norvegicus [8]): Dose-dependent effect; inhibition in vivo at 20 mg/kg (Rattus norvegicus [9]): 78%; inhibition in vivo at 5 mg/kg (Rattus norvegicus [11]): 56%; inhibition in vivo at 5 mg/kg (Rattus norvegicus [12]): 73%; inhibition in vivo at 20 mg/kg (Rattus norvegicus [14]): 75%; Activity [15]: Non-Toxic
COc1ccc(N2CCN(Cc3ccc4c(c3)OCCO4)CC2)cc1	22.3	23.3	63	24.6	71	88	–
Clc1cccc(N2CCN(Cc3ccc4c(c3)OCCO4)CC2)c1Cl	–	–	13	–	18	28	–
c1ccc(N2CCN(Cc3ccc4c(c3)OCCO4)CC2)cc1	–	–	25	–	28	35	–
Fc1ccc(N2CCN(Cc3ccc4c(c3)OCCO4)CC2)cc1	19.9	20.7	57	21.5	62	82	–
O=[N+]([O-])c1ccc(N2CCN(Cc3ccc4c(c3)OCCO4)CC2)cc1	21.2	22.6	65	23.4	68	79	–
c1ccc(N2CCN(Cc3ccc4c(c3)OCCO4)CC2)nc1	–	–	35	–	40	55	–
c1ccc(C(c2ccccc2)N2CCN(Cc3ccc4c(c3)OCCO4)CC2)cc1	–	–	19	–	15	27	–
Clc1cccc(N2CCN(Cc3ccc4c(c3)OCCO4)CC2)c1	–	–	24	–	31	37	–
COc1cccc(N2CCN(Cc3ccc4c(c3)OCCO4)CC2)c1	–	–	40	–	45	62	–
Cc1ccc(N2CCN(Cc3ccc4c(c3)OCCO4)CC2)c(C)c1	–	–	11	–	16	28	–
O=C(O)Cc1ccccc1Nc1c(Cl)cccc1Cl [DICLOFENAC]	22.3	23.5	50 to 52	24.1	41 to 42	79 to 80	–
